We go through eight molecules from ChEMBL document CHEMBL1641469, “New Hedgehog/GLI signaling inhibitors from Excoecaria agallocha” (Bioorg Med Chem Lett, 2011).

Each structure is given as a SMILES string. Calls of active or inactive are those of the source. No cut-off for these calls is given here.

Assay [1] relates to PANC-1. Description: Inhibition of human HH/Gli1-mediated PTCH mRNA expression in human PANC1 cells transfected with Smo siRNA at 0.7 to 1.4 uM by RT-PCR analysis. The class given is cell-based. Put shortly: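 PANC1 cells transfected with Smo siRNA (non-targeting siRNA at same concentration as control), Smo depletion confirmed by Western blot; treated cells then assayed for Ptch mRNA by real-time quantitative RT-PCR.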

Assay [2] relates to PANC-1. Description: Cytotoxicity against human PANC1 cells after 24 hrs by FMCA method. The format is functional, cell-based. Particulars: PANC-1, 24 h. Put shortly: (§1)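 Cells (PANC1, DU145, C3H10T1/2) exposed to compounds in 0.05% DMSO; viability measured, n = 3; IC50 values derived from concentration–response.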
Assay [3] concerns PANC-1. Description: Inhibition of human HH/Gli1-mediated PTCH mRNA expression in human PANC1 cells at 0.7 to 1.4 uM by RT-PCR analysis. The class given is cell-based. Put shortly:
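PANC1 cells treated in 0.05% DMSO; Ptch mRNA quantified by RT-PCR with GAPDH as internal control; n = 3.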

In assay [4] the test system is PANC-1. Description: Inhibition of human HH/Gli1-mediated induction of nuclear Gli1 level in human PANC1 cells at 1.6 uM by Western blot analysis. The format is cell-based. Put shortly: (§2)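 PANC1 cells treated, then full, cytosolic and nuclear fractions prepared; GLI1, PTCH and BCL2 protein levels assessed by Western blotting.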
(In general: Immunoblotting shows a protein as a band on a membrane.)

Assay [5] is described as follows: Inhibition of human HH/Gli1-mediated transcriptional activity in tetracycline-treated human HaCaT cells treated after 12 hrs of tetracycline addition by luciferase reporter gene assay. The class given is cell-based. In a few lines:
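HaCaT cells carrying a GLI1-driven luciferase construct, seeded at 2 × 10⁵ cells per well; compounds added 12 h after tetracycline induction; luciferase activity and cell viability read at the same time point.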
A general note: Reporter assays use an easily measured gene product as a stand-in for the process of interest.

Assay [6] concerns PANC-1. Description: Inhibition of human HH/Gli1-mediated expression of BCL-2 in human PANC1 cells by Western blot analysis. The class given is cell-based. Put shortly: as §2
The nature of assay [7]: Cytotoxicity against mouse C3H10T1/2 cells after 24 hrs by FMCA method. The format is functional, cell-based. As to conditions: C3H 10T1/2, 24 h. Put shortly: as §1
Assay [8] relates to PANC-1. Description: Inhibition of human HH/Gli1-mediated expression of PTCH in human PANC1 cells by Western blot analysis. The class given is cell-based. Put shortly: as §2
The test system of the next assay is DU-145. Description: Cytotoxicity against human DU145 cells after 24 hrs by FMCA method. As to conditions: DU-145, 24 h. The format is functional, cell-based. In a few lines:
as §1

Where [9] appears, read: Homo sapiens, HaCaT, 12 h, read-out: IC50.

`CO[C@@H]1[C@@H](O)[C@H](C)O[C@@H](Oc2c(-c3ccc(O)c(O)c3)oc3cc(O)cc(O)c3c2=O)[C@@H]1O`: the inhibition result with PANC-1 [1], in the assay with PANC-1 [3] and with PANC-1 [4] was “Active” in each case. Further, the IC50 is 0.7 µM in the assay on PANC-1 [2], 0.5 µM in [5] (setting [9]), above 100 µM in [7] and 0.8 µM in the assay on DU-145. The inhibition result in the assay with PANC-1 [6] and with PANC-1 [8] was “Dose-dependent effect” each time.

Regarding `CC(=O)O[C@H]1[C@H](Oc2c(-c3ccc(O)cc3)oc3cc(O)cc(O)c3c2=O)O[C@@H](C)[C@H](O)[C@H]1O`, in [5] (hacat), the IC50 entry is “Not Active”.

Take `C[C@@H]1O[C@@H](OC[C@H]2O[C@@H](Oc3c(-c4ccc(O)c(O)c4)oc4cc(O)cc(O)c4c3=O)[C@H](O)[C@@H](O)[C@@H]2O)[C@H](O)[C@H](O)[C@H]1O` [RUTIN]: the IC50 result in assay [5] (hacat) is on record as “Not Active”.

As to `C[C@@H]1O[C@@H](Oc2c(-c3ccc(O)cc3)oc3cc(O)cc(O)c3c2=O)[C@H](O)[C@H](O)[C@H]1O` [AFZELIN], the IC50 result in assay [5] (hacat) is “Not Active”.

Regarding `C[C@@H]1O[C@@H](Oc2c(-c3ccc(O)c(O)c3)oc3cc(O)cc(O)c3c2=O)[C@H](O)[C@H](O)[C@H]1O` [QUERCITRIN], the IC50 entry in assay [5] (hacat) was “Not Active”.

Regarding `O=c1c(O[C@@H]2O[C@@H](CO)[C@H](O)[C@H]2O)c(-c2ccc(O)cc2)oc2cc(O)cc(O)c12` [JUGLANIN], the IC50 in the assay on PANC-1 [2] was 1.8 µM; in assay [5] (setting [9]), 2 µM; in assay [7], above 100 µM; in the assay on DU-145 it was 2.4 µM.

`CO[C@@H]1[C@@H](O)[C@H](C)O[C@@H](OC[C@@]2(O)CO[C@@H](Oc3c(-c4ccc(O)c(O)c4)oc4cc(O)cc(O)c4c3=O)[C@@H]2O)[C@@H]1O`: the IC50 was 20 µM in the assay on PANC-1 [2], 19.1 µM in [5] (setting [9]), above 100 µM in [7] and 22 µM in the assay with DU-145.

Turning to `COc1ccc(-c2oc3cc(O)cc(O)c3c(=O)c2O[C@@H]2O[C@@H](C)[C@H](O)[C@@H](O)[C@H]2O)cc1`, the IC50 entry in [5] (hacat) is listed as “Not Active”.

As a reminder, the IC50 is the midpoint of a concentration-inhibition curve.
